Experiments:
aPL pool = experiment: custom immunoassay; format: binding, human; conditions: coated on plate (10 μg/ml); aPL pool 1/10 dilution; n = 9
[1] = test system: aPL pool sera / IIa‐8.0‐biot‐2x; experiment: inhibition of aPL binding to IIa‐8.0‐biot‐2x ELISA; format: biochemical, human; conditions: preincubation 90 min, room temperature; 1, 10 and 100 μg/ml; n = 3–4; Figure 7A
How it was run: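 Pooled plasma from 11 APS patients (aPL pool sera) was preincubated for 90 min at room temperature with increasing concentrations (1, 10, 100) of monomeric peptide. It was then run in the anti-β2GP1 IgG ELISA on streptavidin-coated plates bearing the biotinylated dimeric peptide. Bound IgG was detected with anti-human secondary antibody (IRDye800CW or HRP) as fluorescence (AU) or A405. Mean ± SEM, n = 3–4.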

[2] = test system: aPL from pool of plasma from 11 human patients; experiment: surface plasmon resonance, aPL over immobilized biotinylated peptide; format: binding; conditions: shape of stabilization curves; Figures 3C, 3D, 4E

VSRGGMRKFICPLTG [R39‐R43]
ability to interact with aPL compared with β2GP1 (aPL pool): same ability to interact with aPL than β2GP1 | inhibition of aPL binding to IIa‐8.0‐biot‐2x, monomeric peptide [1]: failed to significantly inhibit

VSRGGMRKKKKPLTG [Ib‐1‐biot]
sustained interaction / stability of binding with aPL [2]: neither R39‐R43‐biot nor Ib‐1‐biot have sustained interaction with aPL

Reference: PMC9592562 (Research and Practice in Thrombosis and Haemostasis, 2022)
